The values that follow come from PubChem BioAssay AID602266 (Broad Institute, 2012).

Records with an inconclusive call do not appear. The source made the active and inactive calls.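 How the source made its calls: active means compounds whose fitted half-maximal inhibition dose is at most double their top valid tested dose; inconclusive means flat curve with 30 to 70% inhibition, or poor fit; inactive means the rest.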

Tested on in one assay: not listed separately
Description: reduction of heat-induced Hsp90aa mRNA, dose response, orthogonal assay for HSF1 inhibitor project, NIH-3T3 cells, RT-qPCR, cherry-pick (AID 602266). The following applies: NIH-3T3 HGL cells, heat shock, Hsp90aa mRNA qPCR; at 26 µM (top of the series). The procedure, abridged: (§1)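 Assay system: HGL cells, NIH-3T3 mouse fibroblasts with HSE-driven GFP/luciferase construct. Timing: overnight plating, 90-min compound pretreatment, 90-min heat shock, 1-h recovery. Signal: Two-step multiplex TaqMan RT-qPCR.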
Consider `C[C@@H]1C[C@H]2[C@@H]3CCC4=CC(=O)C=C[C@]4(C)[C@@]3(F)[C@@H](O)C[C@]2(C)[C@@]1(O)C(=O)CO`, for which the activity change, negative = inhibition was 6.93% (inactive).
`Cc1nc(SCC(=O)Nc2nc3ccccc3s2)c(C#N)c(C)c1C`: the activity change, negative = inhibition is 7.25% (inactive).
Same read-out and setting: with `CC1CCN(c2ccc(-c3cccc(NC(=O)C(F)(F)F)c3)nn2)CC1` the figure was 37.6% (inactive).
The same measure, in the same setting: as for `Cc1c(-c2nc(-c3ccc(C(C)(C)C)cc3)no2)n(C)oc1=O`, the figure is 18.8% (inactive); as for `Cc1cccc(-n2ncc3c(N(C)C4CCCCC4)ncnc32)c1`, 27% (inactive).
The same measure, in the same setting: with `COC(=O)c1ccccc1NC(=O)c1ccc(-c2ccc(Br)cc2)o1` the figure was 4.07% (inactive).
`CCS(=O)(=O)N1Cc2ccccc2CC1C(=O)Nc1nc2ccccc2s1` (stereo not given): the activity change, negative = inhibition is 33.2% (inactive).
As for `C(=N\Nc1nc2ccccc2s1)/c1ccccn1`, the activity change, negative = inhibition is 82.6% (inactive).
Still for that read-out and setting: as for `N#CCCCC#Cc1ccc2c(c1)COc1c3ccccc3nn1-2`, the figure is 65.7% (inactive); as for `CN(C(=O)OC(C)(C)C)c1ccc(-c2nc3ccccc3s2)cc1`, 46.6% (inactive).
For the compound `CC(=O)[C@@]1(O)C(C)CC2C3C=C(C)C4=Cc5c(cnn5-c5ccccc5)C[C@]4(C)C3C(O)C[C@@]21C` (stereo not given in full), the activity change, negative = inhibition was 97.3% (inactive).
Same read-out and setting: with `O=C(Nc1ccc(F)cc1F)c1cc2nc3c(c(C(F)(F)F)n2n1)CCCC3` the figure was 2.56% (inactive); with `C[C@]12C=CC(=O)C=C1CC[C@@H]1[C@@H]2[C@@H](O)C[C@@]2(C)[C@H]1CC[C@]2(O)C(=O)CO`, 4.41% (inactive); with `O=c1c2ccccc2sc2ccc(C#CC3(O)CCCCC3)cc12`, 49.4% (inactive).
As to `Cc1ccc(/C=N/Nc2ccc(C(=O)O)cc2)s1`, the activity change, negative = inhibition was 32.5% (inactive).
Still for that read-out and setting: with `CC(C)Sc1nc(SCC(=O)NCc2ccco2)c2c3c(sc2n1)COC(C)(C)C3` the figure was 52.6% (inactive); with `CC(=O)OCC(=O)[C@@]12OC(C)(C)O[C@@H]1CC1C3C[C@H](F)C4=CC(=O)C=CC4(C)[C@@]3(F)C(O)CC12C` (stereo not given in full), -1.11% (inactive).
Still for that read-out and setting: as for `CCOc1ccc(OCc2cccc(C(=O)N/N=C/c3cccnc3)c2)cc1`, the figure is 37.3% (inactive); as for `CCC(=O)O[C@]1(C(=O)CCl)[C@@H](C)C[C@H]2[C@@H]3CCC4=CC(=O)C=C[C@]4(C)[C@@]3(F)[C@@H](O)C[C@@]21C`, 30.2% (inactive); as for `O=[N+]([O-])c1nn(-c2ccc3c(c2)OCCO3)n(O)c1=Nc1ccccc1`, 29% (inactive).
Still for that read-out and setting: as for `CC1CCCN(c2ncnc3c2cnn3-c2ccc(Cl)cc2)C1` (stereo not given), the figure is 28.9% (inactive); as for `O=C(CN1C(=O)c2ccccc2S1(=O)=O)c1ccc2c(c1)OCCCO2`, 13.4% (inactive); as for `CC12CCC(=O)C=C1CCC1C2C(O)CC2(C)C1CCC2(O)C(=O)CO` (stereo not given), 4.01% (inactive).
As to `CC(C)(C)c1ccc(/C=N/Nc2cccc(C(=O)O)c2)cc1`, the activity change, negative = inhibition was 12.9% (inactive).

In another assay the test system is NIH-3T3 HGL cells, heat shock, Hsp90aa mRNA qPCR. Described as above.
Conditions: not given
The procedure, abridged: as §1
As a reminder, the AC50 is the midpoint of the concentration-response curve, whichever way the signal moves. As for `CC1=C(C(=O)OCc2ccc3c(c2)OCO3)C(c2ccc(F)cc2)NC(=O)N1` (stereo not given), the concentration at half-maximal activity (AC50) was 1.39 µM.
